Usually inhibition stands for how much of the control response was suppressed.

Each structure is given as a SMILES string.

Test [1] addresses Kappa-type opioid receptor (Homo sapiens, UniProt P41145). Briefly: Displacement of [3H]-U69593 from human kappa opioid receptor expressed in CHO cells after 60 mins by scintillation counting. The class given is cell-based. The procedure, abridged:
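Recombinant CHO cell membranes incubated 60 min at room temperature with 3 nM [3H]U69593 and varying ligand concentrations; nonspecific binding with 10 μM naloxone. Rapid filtration, liquid scintillation counting. Ki by Cheng–Prusoff; four independent experiments, each in duplicate.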
For orientation: Displacement assays read how much labelled ligand stays bound in the presence of the test substance.

Test [2] deals with Delta-type opioid receptor (Homo sapiens, UniProt P41143). The experiment in a line: Displacement of [3H]-DPDPE from human delta opioid receptor expressed in HN9.10 cells after 3 hrs by scintillation counting. The class given is cell-based. In outline: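 Membranes from transfected HN9.10 cells expressing MOR or DOR, in 50 mM Tris pH 7.4 with bacitracin, bestatin, captopril, PMSF, BSA. 50 μg membrane with 10 concentrations of test compound and 1.0 nM [3H]DAMGO (MOR) or [3H]DPDPE (DOR); nonspecific with 10 μM naloxone. 25 °C, 3 h, duplicate; GF/B filtration, scintillation counting; Ki by Cheng–Prusoff.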
Delta-type opioid receptor, sequence (P41143 whole entry): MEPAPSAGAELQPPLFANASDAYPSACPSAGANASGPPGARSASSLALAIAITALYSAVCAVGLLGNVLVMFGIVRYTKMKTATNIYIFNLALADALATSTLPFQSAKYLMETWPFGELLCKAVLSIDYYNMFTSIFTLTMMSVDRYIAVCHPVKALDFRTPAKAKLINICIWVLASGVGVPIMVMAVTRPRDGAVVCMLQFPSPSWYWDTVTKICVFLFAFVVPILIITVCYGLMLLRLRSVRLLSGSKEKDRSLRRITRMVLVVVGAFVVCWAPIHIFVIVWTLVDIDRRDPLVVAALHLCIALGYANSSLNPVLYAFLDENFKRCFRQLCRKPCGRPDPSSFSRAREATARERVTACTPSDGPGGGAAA

Test [3] has as its target Delta-type opioid receptor (Mus musculus) (UniProt P32300). The experiment in a line: Agonist activity at delta opioid receptor in ICR mouse vas deferens assessed as inhibition of electrically-stimulated muscle contraction at 1 uM after 3 mins. In kind it is functional, tissue-based. In outline: (§1)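 Transmurally stimulated tissue (0.1 Hz; 2.0 ms pulses MVD, 0.4 ms GPI; supramaximal voltage) from male ICR mice (25−30 g) or male Hartley guinea pigs (150−400 g; ileum longitudinal muscle-myenteric plexus), in 37 °C oxygenated Krebs bicarbonate (Mg-free for MVD), tension 0.5 g MVD / 1 g GPI. Agonist in contact 3 min, then washout; percent inhibition of contraction at single concentration.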

Test [4] concerns the target Mu-type opioid receptor (Cavia porcellus) (UniProt P97266). The experiment in a line: Agonist activity at mu opioid receptor in Hartley guinea pig ileum assessed as inhibition of electrically-stimulated muscle contraction at 1 uM after 3 mins. The class given is functional, tissue-based. The procedure, abridged: as §1

Delta-type opioid receptor (Mus musculus), sequence (P32300 whole entry): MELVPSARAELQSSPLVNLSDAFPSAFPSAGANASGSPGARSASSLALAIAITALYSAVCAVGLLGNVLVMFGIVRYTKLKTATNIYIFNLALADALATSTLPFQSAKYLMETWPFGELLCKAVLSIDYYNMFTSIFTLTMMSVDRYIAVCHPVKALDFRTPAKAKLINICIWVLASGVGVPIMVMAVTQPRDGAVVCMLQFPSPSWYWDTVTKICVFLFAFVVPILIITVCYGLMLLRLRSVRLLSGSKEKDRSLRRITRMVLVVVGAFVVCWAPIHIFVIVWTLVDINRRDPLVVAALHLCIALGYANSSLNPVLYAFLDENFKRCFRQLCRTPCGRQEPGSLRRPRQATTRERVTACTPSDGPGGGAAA
Kappa-type opioid receptor, sequence (P41145 whole entry): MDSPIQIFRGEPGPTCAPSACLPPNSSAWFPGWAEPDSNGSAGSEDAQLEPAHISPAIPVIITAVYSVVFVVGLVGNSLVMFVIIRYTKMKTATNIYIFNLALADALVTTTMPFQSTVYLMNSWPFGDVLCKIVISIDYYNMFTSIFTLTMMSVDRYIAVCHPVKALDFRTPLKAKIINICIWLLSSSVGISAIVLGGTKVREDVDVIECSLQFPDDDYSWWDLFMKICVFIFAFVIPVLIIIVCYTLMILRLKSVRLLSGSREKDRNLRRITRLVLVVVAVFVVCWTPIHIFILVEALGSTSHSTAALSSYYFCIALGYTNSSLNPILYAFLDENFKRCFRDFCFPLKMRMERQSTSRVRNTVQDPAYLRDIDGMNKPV
Mu-type opioid receptor (Cavia porcellus), sequence (P97266 whole entry): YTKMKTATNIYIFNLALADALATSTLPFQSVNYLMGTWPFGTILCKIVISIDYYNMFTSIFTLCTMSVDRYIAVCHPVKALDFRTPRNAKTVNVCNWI

Turning to `Br.NC(=O)[C@H](Cc1ccccc1)NC(=O)[C@H](Cc1ccccc1)NC(=O)[C@@H]1C[C@H](N)CN1C(=O)[C@@H](N)Cc1ccc(O)cc1`, the Ki entry in test [1] and in test [2] was “Not Active” each time. Besides, the inhibition in test [3] was 20%.
As for `Br.N[C@H]1C[C@@H](C(=O)N[C@@H](Cc2ccccc2)C(=O)N[C@@H](Cc2ccccc2)C(=O)O)N(C(=O)[C@@H](N)Cc2ccc(O)cc2)C1`, the inhibition in test [4] was found to be 0%; in test [3] it was 3.6%. In test [1], the Ki entry is listed as “Not Active”.
In the case of `N[C@@H](Cc1ccc(O)cc1)C(=O)N1C[C@@H]2C[C@H]1C(=O)N[C@@H](Cc1ccccc1)C(=O)N[C@@H](Cc1ccccc1)C(=O)N2`, the inhibition in test [4] stood at 1.4%; in test [3], 0%. Also, the Ki entry in test [1] and in test [2] was “Not Active” in each case.

The values above are taken from ChEMBL document CHEMBL2046270, “The cis-4-amino-L-proline residue as a scaffold for the synthesis of cyclic and linear endomorphin-2 analogues” (J Med Chem, 2012).
